# Data as given in ChEMBL document CHEMBL3352255, “Tailor-made fluorescent trilobolide to study its biological relevance” (J Med Chem, 2014).
# Active and inactive are the calls of the source. No cut-off for these calls is given here.
# Tests used:
# LNCaP [1] = experiment: Cellular uptake in human LNCAP cells at 1 uM after 40 mins to 24 hrs by fluorescence microscopy; assay type: ADME, cell-based
# Method in brief: (§1)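 Uptake into living cells was followed by fluorescence microscopy at 10, 20 and 40 min and at 1, 3, 5 and 24 h. Green-emitting Bodipy conjugates were given at 1 μM. A Bodipy dye-only stain served as control for dye-driven localisation.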
# LNCaP [2] = experiment: Cytotoxicity against human LNCAP cells after 72 hrs by WST-1 assay; assay type: functional, cell-based
# Method in brief: (§2)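 Dark cytotoxicity (no light exposure) by WST-1 tetrazolium-to-formazan conversion reflecting metabolic activity; compounds tested at concentrations up to 50 μM for 24, 48 or 72 h; IC50 taken as concentration giving 50% inhibition of cell viability.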
# HT-29 [3] = experiment: Cytotoxicity against human HT-29 cells after 48 hrs by WST-1 assay; assay type: functional, cell-based; conditions: HT-29, 48 h; method in brief: as §2
# [4] = Cellular uptake in human PC3 cells at 1 uM after 40 mins to 24 hrs by fluorescence microscopy; assay type: ADME, cell-based; conditions: pc-3, 1 µM; method in brief: as §1
# C2C12 [5] = experiment: Cellular uptake in mouse C2C12 cells at 1 uM after 20 mins by fluorescence microscopy; assay type: ADME, cell-based; conditions: c2c12, 20 min; method in brief: as §1
# MCF7 = experiment: Cellular uptake in human MCF7 cells at 1 uM after 20 mins by fluorescence microscopy; assay type: ADME, cell-based; conditions: mcf7, 20 min; method in brief: as §1
# [6] = Cellular uptake in human MIAPaCa2 cells at 1 uM after 20 mins by fluorescence microscopy; assay type: ADME, cell-based; conditions: mia paca-2, 20 min; method in brief: as §1
# U2OS = experiment: Cellular uptake in human U2OS cells at 1 uM after 20 mins by fluorescence microscopy; assay type: ADME, cell-based; method in brief: as §1
# Rattus norvegicus = species on record: Rattus norvegicus; experiment: Induction of TNFalpha production in rat peritoneal cells at 10 uM after 24 hrs using by ELISA; assay type: functional, cell-based
# Method in brief: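 Rat peritoneal cells exposed to compounds at 10 μM for 24 h; secreted TNF-α quantified by ELISA; LPS (1000 pg·mL−1) and parent trilobolide (1 μM) as positive controls; mean ± SEM of two independent experiments, n = 4, compared with untreated cells.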
# LNCaP [7] = experiment: Cytotoxicity against human LNCAP cells after 24 hrs by WST-1 assay; assay type: functional, cell-based; method in brief: as §2
# [8] = Cytotoxicity against rat peritoneal cells assessed as reduction in cell viability at 40 uM after 24 hrs by WST-1 assay
# HT-29 [9] = experiment: Cytotoxicity against human HT-29 cells after 72 hrs by WST-1 assay; assay type: functional, cell-based; conditions: HT-29, 72 h; method in brief: as §2
# [10] = Cellular uptake in Endoplasmic reticulum of human LNCAP cells at 1 uM after 1 hr by fluorescence microscopy; assay type: ADME, cell-based
# Method in brief: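 Live-cell fluorescence microscopy of cells exposed to Bodipy-labelled conjugates at 1 μM for 1 h. ER was co-stained with ER-Tracker Blue-White DPX (100 nM, 20 min) to check colocalisation. A Bodipy dye-only stain served as control.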
# LNCaP [11] = experiment: Cytotoxicity against human LNCAP cells after 48 hrs by WST-1 assay; assay type: functional, cell-based; method in brief: as §2
# [12] = Cytotoxicity against rat peritoneal cells assessed as reduction in cell viability at 40 uM after 24 hrs by WST-1 assay; assay type: cell-based
# A549 [13] = experiment: Cellular uptake in human A549 cells at 1 uM after 20 mins by fluorescence microscopy; assay type: ADME, cell-based; conditions: a549, 20 min; method in brief: as §1
# [14] = Cellular uptake in HEK293T cells at 1 uM after 40 mins to 24 hrs by fluorescence microscopy; assay type: ADME, cell-based; conditions: human, hek-293t; method in brief: as §1
# HeLa = experiment: Cellular uptake in human HeLa cells at 1 uM after 40 mins to 24 hrs by fluorescence microscopy; assay type: ADME, cell-based; method in brief: as §1
# C2C12 [15] = experiment: Cellular uptake in mouse C2C12 cells at 1 uM after 40 mins to 24 hrs by fluorescence microscopy; assay type: ADME, cell-based; conditions: c2c12, 1 µM; method in brief: as §1
# A549 [16] = experiment: Cellular uptake in human A549 cells at 1 uM after 40 mins to 24 hrs by fluorescence microscopy; assay type: ADME, cell-based; conditions: a549, 1 µM; method in brief: as §1
Compound,Drug uptake (LNCaP [1]),IC50 (LNCaP [2]) [µM],IC50 (HT-29 [3]) [µM],Drug uptake [4],Drug uptake (C2C12 [5]),Drug uptake (MCF7),Drug uptake [6],Drug uptake (U2OS),Activity (Rattus norvegicus),IC50 (LNCaP [7]) [µM],Activity [8],IC50 (HT-29 [9]) [µM],Drug uptake [10],IC50 (LNCaP [11]) [µM],Activity [12],Drug uptake (A549 [13]),Drug uptake [14],Drug uptake (HeLa),Drug uptake (C2C12 [15]),Drug uptake (A549 [16])
C/C=C(/C)C(=O)O[C@@H]1C[C@H]2C(=C1C)[C@@H]1OC(=O)[C@@](C)(O)[C@@]1(O)[C@@H](OC(=O)CCOCCOCCOCCOCCn1cc(COc3ccc(C4=C5C=CC=[N+]5[B-](F)(F)n5cccc54)cc3)nn1)C[C@]2(C)OC(C)=O,Active,20.5,14.2,Active,Active,Active,Active,Active,Active,7.4,Non-toxic,> 50,Active,0.4,Non-toxic,Active,–,–,–,–
C/C=C(/C)C(=O)O[C@@H]1C[C@H]2C(=C1C)[C@@H]1OC(=O)[C@@](C)(O)[C@@]1(O)[C@@H](OC(=O)CCCCn1cc(COc3ccc(C4=C5C=CC=[N+]5[B-](F)(F)n5cccc54)cc3)nn1)C[C@]2(C)OC(C)=O,Active,> 50,> 50,Active,Active,Active,Active,Active,–,12.7,–,> 50,Active,9.7,20%,Active,Active,Active,Active,Active
